Source: PubChem (The Scripps Research Institute Molecular Screening Center)
Compounds with a hit are over-represented: about 2.9% of the library has one in this group of screens.
CHO-K1 Ca PAM – nonselective calcium activators in parental CHO-K1 cells, primary screen, counter-screen for M1 PAM project, cell-based, Fluo-8 calcium fluorescence, full deck, 1536-well; 0.02% of 360,000 active; activation, % at 3 µM; ATP EC20; 0% at ATP EC20, 100% at ATP max; AID 602247, 2012;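 active = activation above the run cutoff, the mean activation of all test compounds plus 3 SD, cut at about 40% in these data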;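 also: peak over basal fluorescence ratio in a 140 s read after ATP addition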
CHO parental Ca – ATP-evoked calcium signal inhibitors, parental CHO, primary screen, counter-screen for OX1R antagonist project, cell-based, fluorescence, Fluo-8 calcium dye; 0.63% of 330,000 active; inhibition, % at 5.6 µM; parental CHO-K1, ATP-induced calcium, Fluo-8 fluorescence;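 active = inhibition above that plate's mean sample inhibition plus 3 SD, cut at about 26% in these data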
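test system = CHO parental line | reagent = ATP stimulus | measured by = intracellular calcium via Fluo-8 no-wash fluorescent dye | control set = ATP and no-ATP DMSO wells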
OX1R antag-1 – OX1R (HCRTR1) antagonists, primary screen, fluorescence, CHO/OX1R cells, Fluo-8 calcium, orexin A | Orexin/Hypocretin receptor type 1 (Homo sapiens), O43613 | 0.43% of 330,000 active | Fluo-8 calcium fluorescence | inhibition, % at 5 µM | AID 434989, 2010;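 active = inhibition above its plate's threshold, mean inhibition of all tested compounds on the plate plus 3 SD, cut at about 37% in these data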
Target sequence (O43613 whole entry, looked up): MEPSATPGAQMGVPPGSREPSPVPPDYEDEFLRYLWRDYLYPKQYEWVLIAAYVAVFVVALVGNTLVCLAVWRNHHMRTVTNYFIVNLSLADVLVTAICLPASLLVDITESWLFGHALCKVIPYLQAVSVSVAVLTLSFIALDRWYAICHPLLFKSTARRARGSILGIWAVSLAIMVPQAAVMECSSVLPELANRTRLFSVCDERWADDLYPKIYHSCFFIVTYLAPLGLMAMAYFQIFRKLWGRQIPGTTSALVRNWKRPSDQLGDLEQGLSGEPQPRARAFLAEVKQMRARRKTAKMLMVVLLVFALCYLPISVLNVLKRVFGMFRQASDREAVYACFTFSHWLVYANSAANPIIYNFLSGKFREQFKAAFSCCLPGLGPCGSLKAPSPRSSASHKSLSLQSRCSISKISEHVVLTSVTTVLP
OX1R antag-2 – antagonists of human orexin 1 receptor (OX1R). OX1R-expressing cells, FRET antagonist read-out. AID 485270, 2010. 1.8% of 330,000 active. inhibition, % at 6.6 µM; in the data active = inhibition mostly above about 38%, no sharp cut-off; inactive = mostly below about 40%
CHO-K1 Ca ag – counter-screen for M1 agonists: effect in parental CHO-K1 cells | Fluo-8 calcium fluorescence; scaled to maximal ATP response, vehicle zero | activation, % at 3 µM | 0.48% of 360,000 active; in the data active = activation above about 15%;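 also: untransfected CHO-K1 host cells lacking M1 receptor as counterscreen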
CHO-K1 Ca antag – M1 antagonist counterscreen hit in parental CHO-K1 cells | AID 602250 | 0.6% of 360,000 active | inhibition, % at 3 µM | ATP-induced calcium, Fluo-8 fluorescence;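 active = inhibition above a per-plate cutoff, the plate's mean sample inhibition plus 3 SD, cut at about 24% in these data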
Large screens that a line does not name were inactive; ! = not confirmed by another sample.

COc1ccc(CN(C)Cc2cc(=O)oc3cc(C)c(C(C)C)cc23)cc1OC	none
CN(C)c1nc2ccccc2n(C)c1=O	CHO-K1 Ca antag 23.8
Cc1ccc(S(=O)(=O)CCC(=O)OCC(=O)c2c(N)n(CC(C)C)c(=O)n(C)c2=O)cc1	CHO-K1 Ca ag 18
COC(=O)c1ccc(N(CC(=O)NC2CCCC2)C(=O)c2ccc(C)s2)cc1	none
COc1ccc(OC)c(NC(=O)c2cnc(Nc3ccccc3OC)c3ccccc23)c1	OX1R antag-2 68
CCN(CC)C(=O)COC(=O)c1ccc(C)c(NC(=O)c2ccco2)c1	none
O=C(CSc1nc2ncc(Br)cc2[nH]1)Nc1ccc2c(c1)OCO2	none
O=C(CSc1nnc2ccccn12)NNC(=O)c1ccc(F)cc1	none
Cc1ccc(/C=N/NC(=O)c2ccc3c(c2)OCCO3)s1	none
O=C(NCc1ccco1)c1ccc([N+](=O)[O-])o1	OX1R antag-2 71.4
Cc1ccc(SCCC(=O)OCC(=O)NCC2CCCCC2)cc1	none
COc1ccccc1OCC(=O)Nc1nc(C)c(C)s1	none
CCCCN(C(=O)CSc1ncnc2sccc12)c1c(N)n(Cc2ccccc2)c(=O)[nH]c1=O	none
Cc1cccc(C(=O)N2CCN(c3ccc([N+](=O)[O-])c(N4CCOCC4)c3)CC2)c1	OX1R antag-2 75
COc1cc(OC)c2cc(C(=O)N/N=C/c3ccccc3O)[nH]c2c1	OX1R antag-2 62
CCN(CC)C(=O)CN1C(=O)c2cccc3cccc(c23)C1=O	OX1R antag-2 69
CCOC(=O)CNC(=O)CNC(=O)c1nn(-c2ccc(OC)c(Cl)c2)c(=O)c2ccccc12	CHO-K1 Ca antag 26
O=C(c1ccc(CSc2nc3ccncc3[nH]2)cc1)N1CCN(c2cccc(Cl)c2)CC1	CHO parental Ca 72.6, OX1R antag-2 33.6
CC(=O)Nc1ccc(C(=O)NNC(=O)c2cccc(C)c2)cc1	none
CC1=C(C)/C(=N\OS(=O)(=O)c2ccccc2)C=CC1=O	CHO parental Ca 65.4, OX1R antag-1 74.4, OX1R antag-2 149.5, CHO-K1 Ca antag 37.0
O=P(OC1CCCCC1)(OC1CCCCC1)C(O)c1ccc(Cl)cc1Cl (stereo not drawn)	none
O=S(=O)(Cc1ccc(Cl)cc1)Nc1ccc(Cl)cn1	none
CC[C@H](C)Cc1cn([C@@H](CCCN=C(NC(=O)OC(C)(C)C)NC(=O)OC(C)(C)C)C(=O)NCCCCCCCCCCC(=O)N2CCN(C(=O)OC(C)(C)C)CC2)nn1	none
CC(C)c1cccc(C(C)C)c1NC(=O)COC(=O)c1ccc2c(c1)S(=O)(=O)c1ccccc1C2=O	none
Cc1ccccc1NC(=O)Cc1nc(COC(=O)c2cc(Cl)ccc2O)cs1	none
NC(=O)C1CCN(c2nc(-c3ccc(F)cc3)cs2)CC1	OX1R antag-2 57
CCCCCOC(=O)C1=C(C)NC(=O)NC1c1ccc(OC)cc1 (stereo not drawn)	none
Cc1cc(Cl)ccc1NC(=S)NCc1ccc(F)cc1	CHO parental Ca 42
CN(c1ccccc1)S(=O)(=O)c1cccc(NC(=O)CSc2nncs2)c1	CHO-K1 Ca antag 29
CCN(Cc1ccccc1)C(=O)COC(=O)c1c(C)nsc1NC	OX1R antag-2 50.2
O=C(CCN1C(=O)c2cccc3cccc(c23)C1=O)NCc1cccnc1	OX1R antag-2 47
O=C(Nc1ccccc1)c1cc(C2COCCN2C(=O)c2ccccn2)on1 (stereo not drawn)	none (no result: CHO parental Ca, OX1R antag-1, OX1R antag-2)
CSc1cccc(NC(=S)N(Cc2ccc(C)cc2)Cc2cccnc2)c1	CHO parental Ca 46
O=C(NC(=S)Nc1sc2c(c1C(=O)O)CCCC2)c1ccccc1	none
COc1cc(N2N=C(c3ccccc3)CC2c2ccccc2)c(C=O)cc1C=O (stereo not drawn)	none
CCNc1nc2nc3ccc(C)cn3c(=O)c2cc1C(=O)NCC1CCCO1 (stereo not drawn)	OX1R antag-2 64
O=C(CCc1ccc(O)cc1)c1c(O)cc(O)cc1O	none
Cc1noc(/C=C/c2ccccn2)c1[N+](=O)[O-]	OX1R antag-2 63
OCC(CO)(CO)NCC(O)CN1c2ccccc2Sc2ccccc21 (stereo not drawn)	none
O=C(Nc1nnc(SCc2ccccc2F)s1)C1=COCCO1	CHO-K1 Ca ag 17
Cc1ccc(-n2nnnc2SCC(=O)c2cc(C)n(CC3CCCO3)c2C)cc1 (stereo not drawn)	none
CCOc1ccc2c(c1)c1nc3ccccc3nc1n2C	none (no result: CHO parental Ca, OX1R antag-1, OX1R antag-2)
FC(F)(F)c1cnc2c(c1)[nH]c(=S)n2-c1ccc(Cl)cc1	CHO-K1 Ca ag 16
COc1cc(-c2ccc3oc(-c4ccsc4)c(C#CC4(O)CCCCC4)c3c2)cc(OC)c1OC	none
COc1ccc(C(=O)/C=C\c2ccc(NC(=O)c3cccs3)cc2)cc1	CHO-K1 Ca antag 26.8
COC(=O)C1=C(C)NC(C)=C([N+](=O)[O-])C1c1ccccc1C(F)(F)F (stereo not drawn)	CHO-K1 Ca antag 35!
CCn1c(CNC(=O)c2cc(OC)c(OC)c(OC)c2)cc2ccccc21	OX1R antag-2 69
CCCNc1sc(S(=O)(=O)CCC)nc1S(=O)(=O)c1ccc(C)cc1	none
COc1ccc(Nc2ncnc3ccc([N+](=O)[O-])cc23)c(OC)c1	OX1R antag-2 66
CC(=O)OC1COC(OC2C(O)C(C)OC(OC3C(OC4CCC5(C)C(CCC6(C)C5CC=C5C7CC(C)(C)CCC7(C(=O)O)CCC56C)C4(C)CO)OCC(O)C3O)C2O)C(O)C1OC(C)=O (stereo not drawn)	CHO parental Ca 101, OX1R antag-1 105 (no result: CHO-K1 Ca PAM, CHO-K1 Ca ag, CHO-K1 Ca antag)
Cc1ccc(OCC(=O)Nc2ccc(N3CCN(C(=O)c4ccco4)CC3)cc2)cc1C	CHO-K1 Ca ag 15.5
COc1ccc(OCC(=O)N/N=C2\CCCc3ccccc32)cc1	CHO-K1 Ca antag 25
CCOP(=O)(OCC)C(NC(=O)c1cc([N+](=O)[O-])cc([N+](=O)[O-])c1)C(F)(F)F (stereo not drawn)	OX1R antag-2 67.5
COc1ccc(Cl)cc1NC(=O)CCCn1c(=O)c2cccn2c2cccnc21	none (no result: CHO parental Ca, OX1R antag-1, OX1R antag-2)
Cc1cc2ccccn2c1C(=O)Nc1cccc(Cl)c1	none
CC(=O)Nc1ccc(SCC(=O)N(C)CC(=O)Nc2ccccc2Cl)cc1	none
O=[N+]([O-])c1ccc(NN=Cc2cccc3ccccc23)cc1	none (no result: CHO parental Ca, OX1R antag-1, OX1R antag-2)
O=C(CSc1ccc2ccccc2n1)c1ccc2c(c1)OCO2	CHO-K1 Ca antag 28
CC1CCc2nc(NC(=O)C3COc4ccccc4O3)sc2C1 (stereo not drawn)	OX1R antag-2 39
CC(=O)Nc1cccc(NC(=O)CSc2ncc(-c3ccc(Cl)cc3)n2Cc2ccco2)c1	CHO parental Ca 61.4, OX1R antag-1 73.2, OX1R antag-2 81.6
Nc1c(C(=O)c2cccs2)oc2ccccc12	OX1R antag-2 68
CCCCCCCCCn1c2c(c(=N)c3c1CCC3)CCCC2	CHO-K1 Ca antag 38 (no result: CHO parental Ca, OX1R antag-1, OX1R antag-2)
O=C(N/N=C/c1ccc([N+](=O)[O-])o1)c1cc2ccccc2o1	none
